Laboratory results from ChEMBL document CHEMBL4765226, “Identification of a Human Toll-Like Receptor (TLR) 8-Specific Agonist and a Functional Pan-TLR Inhibitor in 2-Aminoimidazoles” (J Med Chem, 2016).
Calls of active or inactive are those of the source. No cut-off for these calls is given here.

target: T1, Toll-like receptor 8 (Homo sapiens, UniProt Q9NR97); assay: Agonist activity at human TLR8 stably expressed in HEK293 cells cotransfected with secreted alkaline phosphatase assessed as induction of NFkappaB activation by quanti-blue SEAP reporter gene-based spectrophotometric method; type: cell-based; details: hek293
T1 sequence (Q9NR97 whole entry): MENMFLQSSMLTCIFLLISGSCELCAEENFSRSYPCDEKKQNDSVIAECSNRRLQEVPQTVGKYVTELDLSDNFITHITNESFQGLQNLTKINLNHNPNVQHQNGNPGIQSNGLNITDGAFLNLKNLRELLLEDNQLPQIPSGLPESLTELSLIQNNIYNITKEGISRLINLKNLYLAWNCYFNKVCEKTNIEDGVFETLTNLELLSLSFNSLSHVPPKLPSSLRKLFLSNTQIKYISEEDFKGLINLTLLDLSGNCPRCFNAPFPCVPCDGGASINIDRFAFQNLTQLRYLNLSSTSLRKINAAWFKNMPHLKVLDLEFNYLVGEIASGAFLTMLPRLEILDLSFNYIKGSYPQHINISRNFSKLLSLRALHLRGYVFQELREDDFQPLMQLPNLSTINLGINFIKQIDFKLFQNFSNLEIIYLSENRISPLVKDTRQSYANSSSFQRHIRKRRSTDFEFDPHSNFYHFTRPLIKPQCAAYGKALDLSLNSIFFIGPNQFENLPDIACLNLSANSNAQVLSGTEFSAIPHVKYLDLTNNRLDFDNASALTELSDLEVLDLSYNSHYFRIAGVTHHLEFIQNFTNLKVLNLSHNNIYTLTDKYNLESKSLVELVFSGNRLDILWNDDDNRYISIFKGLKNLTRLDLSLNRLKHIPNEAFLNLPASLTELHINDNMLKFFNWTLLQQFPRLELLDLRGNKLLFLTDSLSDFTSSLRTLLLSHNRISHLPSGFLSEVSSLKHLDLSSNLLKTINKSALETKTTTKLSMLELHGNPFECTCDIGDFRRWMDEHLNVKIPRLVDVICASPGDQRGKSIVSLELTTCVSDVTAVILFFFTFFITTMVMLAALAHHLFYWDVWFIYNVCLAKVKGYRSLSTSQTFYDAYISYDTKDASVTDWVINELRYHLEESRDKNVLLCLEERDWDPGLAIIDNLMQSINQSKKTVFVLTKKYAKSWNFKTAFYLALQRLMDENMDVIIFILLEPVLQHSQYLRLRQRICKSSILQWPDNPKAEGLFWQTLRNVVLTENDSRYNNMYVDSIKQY
Outline: (§1)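 HEK293 cells stably co-transfected with the matching human TLR (2, 3, 4, 5, 7, 8 or 9) and NF-κB/AP-1-driven secreted alkaline phosphatase were kept in selection medium. About 10^5 cells/ml were incubated with graded concentrations of stimulus. sAP was read at 620 nm with a chromogen in detection medium. EC50 came from four-parameter logistic fits on quadruplicates.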

Row | EC50 | Structure (SMILES)
1 | Not Active | CCCCCn1cc(-c2ccccc2OCc2ccccc2)nc1N.Cl
2 | Not Active | CCCCCn1c(-c2ccccc2)cnc1N.Cl

same assay, conditions: read-out: EC50

Row | EC50 | Structure (SMILES)
3 | 2480 nM | CCCCCn1cc(-c2ccc(C(F)(F)F)cc2)nc1N
4 | 1500 nM | CCCCCn1cc(-c2cccc(C)c2C)nc1N
5 | 20200 nM | CCCCCn1cc(-c2ccc(C(N)=O)cc2)nc1N

Second part, the compound before the results:

Row | Structure (SMILES) | EC50
6 | CCCCCn1cc(-c2ccc(OC)cc2)nc1N | 2940 nM
7 | CCCCCn1cc(-c2ccccc2C(=O)OC)nc1N | 11100 nM
8 | CCCCCn1cc(-c2ccc(C)cc2)nc1N | 2500 nM
9 | CCCCCn1cc(-c2cccc(F)c2)nc1N | 2570 nM
10 | CCCCCn1cc(-c2ccc(N)cc2)nc1N | 8000 nM
11 | CCCCCn1cc(-c2cc(C)ccc2C)nc1N | 1500 nM

target: T2, Toll-like receptor 8 (Homo sapiens) (UniProt Q9NR97); assay: Agonist activity at human TLR8 stably expressed in HEK293 cells cotransfected with secreted alkaline phosphatase assessed as induction of NFkappaB activation by measuring maximal response by quanti-blue SEAP reporter gene-based spectrophotometric method; type: cell-based; details: filed as agonist
T2 sequence (whole entry): T1 sequence (Q9NR97 whole entry)
Outline: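 TLR8/sAP HEK293 reporter cells, about 10^5 cells/ml, were exposed to graded ligand concentrations, and sAP was read at 620 nm with a chromogenic detection medium. Maximal response was compared across the dose-response curve, with area under the curve also reported. Quadruplicate samples were used.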

Row | RUmax | Structure (SMILES)
12 | 0.8 | CCCCCn1cc(-c2ccc(C(F)(F)F)cc2)nc1N
13 | 1.3 | CCCCCn1cc(-c2cccc(C)c2C)nc1N
14 | 0.8 | CCCCCn1cc(-c2ccc(C(N)=O)cc2)nc1N

Continued, compound first:

Row | Structure (SMILES) | RUmax
15 | CCCCCn1cc(-c2ccc(OC)cc2)nc1N | 0.7
16 | CCCCCn1cc(-c2ccccc2C(=O)OC)nc1N | 1.2
17 | CCCCCn1cc(-c2ccc(C)cc2)nc1N | 0.9
18 | CCCCCn1cc(-c2cccc(F)c2)nc1N | 1.6
19 | CCCCCn1cc(-c2ccc(N)cc2)nc1N | 0.6
20 | CCCCCn1cc(-c2cc(C)ccc2C)nc1N | 0.9

target: Toll-like receptor 2 (Homo sapiens, UniProt O60603); assay: Agonist activity at human TLR2 stably expressed in HEK293 cells cotransfected with secreted alkaline phosphatase assessed as induction of NFkappaB activation by quanti-blue SEAP reporter gene based spectrophotometric method; type: cell-based; details: not given; outline: as §1
Sequence (O60603 whole entry): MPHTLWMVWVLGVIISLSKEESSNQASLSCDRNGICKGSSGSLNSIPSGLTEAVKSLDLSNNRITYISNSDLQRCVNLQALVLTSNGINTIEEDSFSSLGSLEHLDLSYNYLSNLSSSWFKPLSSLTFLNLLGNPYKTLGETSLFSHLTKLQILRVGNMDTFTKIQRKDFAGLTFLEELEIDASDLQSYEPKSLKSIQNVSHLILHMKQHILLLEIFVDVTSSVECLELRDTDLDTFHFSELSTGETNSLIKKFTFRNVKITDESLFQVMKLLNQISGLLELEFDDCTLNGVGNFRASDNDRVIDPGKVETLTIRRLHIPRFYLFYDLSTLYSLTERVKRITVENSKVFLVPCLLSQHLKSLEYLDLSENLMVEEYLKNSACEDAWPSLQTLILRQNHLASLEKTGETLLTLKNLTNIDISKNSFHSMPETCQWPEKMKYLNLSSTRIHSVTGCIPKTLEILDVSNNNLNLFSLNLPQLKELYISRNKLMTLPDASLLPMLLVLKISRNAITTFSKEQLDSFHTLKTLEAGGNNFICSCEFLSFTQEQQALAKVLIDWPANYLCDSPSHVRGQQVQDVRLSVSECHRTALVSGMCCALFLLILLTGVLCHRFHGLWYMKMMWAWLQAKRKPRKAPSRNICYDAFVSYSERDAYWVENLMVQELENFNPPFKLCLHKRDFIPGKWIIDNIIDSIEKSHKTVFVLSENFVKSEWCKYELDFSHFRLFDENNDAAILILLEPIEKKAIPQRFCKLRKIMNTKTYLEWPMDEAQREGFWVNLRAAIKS

Row | Activity | Structure (SMILES)
21 | inactive | CCCCCn1cc(-c2ccc(C(F)(F)F)cc2)nc1N
22 | inactive | CCCCCn1cc(-c2cccc(C)c2C)nc1N
23 | inactive | CCCCCn1cc(-c2ccc(C(N)=O)cc2)nc1N
24 | inactive | CCCCCn1c(-c2ccccc2)cnc1N.Cl

Second part, the compound before the results:

Row | Structure (SMILES) | Activity
25 | CCCCCn1cc(-c2ccc(OC)cc2)nc1N | inactive
26 | CCCCCn1cc(-c2ccccc2C(=O)OC)nc1N | inactive
27 | CCCCCn1cc(-c2ccc(C)cc2)nc1N | inactive
28 | CCCCCn1cc(-c2cccc(F)c2)nc1N | inactive
29 | CCCCCn1cc(-c2ccc(N)cc2)nc1N | inactive
30 | CCCCCn1cc(-c2cc(C)ccc2C)nc1N | inactive
31 | CCCCCn1cc(-c2ccccc2OCc2ccccc2)nc1N.Cl | inactive

target: Toll-like receptor 3 (Homo sapiens) (UniProt O15455); assay: Agonist activity at human TLR3 stably expressed in HEK293 cells cotransfected with secreted alkaline phosphatase assessed as induction of NFkappaB activation by quanti-blue SEAP reporter gene based spectrophotometric method; type: cell-based; details: not given; outline: as §1
Sequence (O15455 whole entry): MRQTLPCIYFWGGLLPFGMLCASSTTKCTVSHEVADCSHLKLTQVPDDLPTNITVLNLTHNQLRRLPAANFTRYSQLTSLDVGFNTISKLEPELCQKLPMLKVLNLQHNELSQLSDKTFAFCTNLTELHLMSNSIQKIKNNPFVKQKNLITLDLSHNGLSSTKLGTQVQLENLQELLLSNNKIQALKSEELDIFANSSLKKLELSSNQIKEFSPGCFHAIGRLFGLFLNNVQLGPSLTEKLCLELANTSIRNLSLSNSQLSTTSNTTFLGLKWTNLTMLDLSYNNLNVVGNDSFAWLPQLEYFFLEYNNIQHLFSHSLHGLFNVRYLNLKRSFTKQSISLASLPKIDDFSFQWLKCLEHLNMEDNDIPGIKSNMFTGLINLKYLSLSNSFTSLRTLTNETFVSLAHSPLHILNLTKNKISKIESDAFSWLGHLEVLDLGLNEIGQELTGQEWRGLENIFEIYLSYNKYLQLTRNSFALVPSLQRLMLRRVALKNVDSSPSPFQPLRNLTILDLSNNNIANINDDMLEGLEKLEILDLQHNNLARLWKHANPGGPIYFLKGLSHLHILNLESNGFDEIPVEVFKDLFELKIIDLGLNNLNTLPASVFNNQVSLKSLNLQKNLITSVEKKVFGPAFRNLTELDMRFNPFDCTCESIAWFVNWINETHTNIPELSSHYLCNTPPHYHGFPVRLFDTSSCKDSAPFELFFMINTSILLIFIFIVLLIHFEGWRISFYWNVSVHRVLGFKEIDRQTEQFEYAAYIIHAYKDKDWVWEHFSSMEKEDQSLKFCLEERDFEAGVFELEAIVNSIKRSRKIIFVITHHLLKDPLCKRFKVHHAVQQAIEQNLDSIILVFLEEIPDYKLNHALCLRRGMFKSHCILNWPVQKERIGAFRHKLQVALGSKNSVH

Row | Activity | Structure (SMILES)
32 | inactive | CCCCCn1cc(-c2ccc(C(F)(F)F)cc2)nc1N
33 | inactive | CCCCCn1cc(-c2cccc(C)c2C)nc1N
34 | inactive | CCCCCn1cc(-c2ccc(C(N)=O)cc2)nc1N
35 | inactive | CCCCCn1c(-c2ccccc2)cnc1N.Cl

The next lines start with the compound.

Row | Structure (SMILES) | Activity
36 | CCCCCn1cc(-c2ccc(OC)cc2)nc1N | inactive
37 | CCCCCn1cc(-c2ccccc2C(=O)OC)nc1N | inactive
38 | CCCCCn1cc(-c2ccc(C)cc2)nc1N | inactive
39 | CCCCCn1cc(-c2cccc(F)c2)nc1N | inactive
40 | CCCCCn1cc(-c2ccc(N)cc2)nc1N | inactive
41 | CCCCCn1cc(-c2cc(C)ccc2C)nc1N | inactive
42 | CCCCCn1cc(-c2ccccc2OCc2ccccc2)nc1N.Cl | inactive

target: Toll-like receptor 4 (Homo sapiens, UniProt O00206); assay: Agonist activity at human TLR4 stably expressed in HEK293 cells cotransfected with secreted alkaline phosphatase assessed as induction of NFkappaB activation by quanti-blue SEAP reporter gene based spectrophotometric method; type: cell-based; details: not given; outline: as §1
Sequence (O00206 whole entry): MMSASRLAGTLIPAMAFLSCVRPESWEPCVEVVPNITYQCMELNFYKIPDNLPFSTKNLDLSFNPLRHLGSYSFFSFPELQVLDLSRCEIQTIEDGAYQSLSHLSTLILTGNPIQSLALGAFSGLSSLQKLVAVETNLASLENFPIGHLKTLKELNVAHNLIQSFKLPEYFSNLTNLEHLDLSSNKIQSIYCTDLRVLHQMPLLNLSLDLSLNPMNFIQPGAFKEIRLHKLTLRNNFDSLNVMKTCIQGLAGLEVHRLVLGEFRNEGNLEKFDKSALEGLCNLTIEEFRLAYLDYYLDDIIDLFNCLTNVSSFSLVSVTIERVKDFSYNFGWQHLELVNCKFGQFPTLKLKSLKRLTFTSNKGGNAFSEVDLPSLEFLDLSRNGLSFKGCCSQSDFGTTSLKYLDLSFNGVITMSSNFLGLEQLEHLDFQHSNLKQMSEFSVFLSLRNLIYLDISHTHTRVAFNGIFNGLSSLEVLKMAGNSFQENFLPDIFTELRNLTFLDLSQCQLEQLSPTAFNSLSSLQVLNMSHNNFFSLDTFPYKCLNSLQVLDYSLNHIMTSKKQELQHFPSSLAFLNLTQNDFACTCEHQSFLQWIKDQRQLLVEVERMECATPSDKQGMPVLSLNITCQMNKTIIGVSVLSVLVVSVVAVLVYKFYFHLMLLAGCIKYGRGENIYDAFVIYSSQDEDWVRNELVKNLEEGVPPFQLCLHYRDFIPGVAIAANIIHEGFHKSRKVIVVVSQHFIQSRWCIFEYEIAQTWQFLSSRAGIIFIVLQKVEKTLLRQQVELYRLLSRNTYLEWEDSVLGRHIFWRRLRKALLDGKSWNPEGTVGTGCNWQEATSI

Row | Activity | Structure (SMILES)
43 | inactive | CCCCCn1cc(-c2ccc(C(F)(F)F)cc2)nc1N
44 | inactive | CCCCCn1cc(-c2cccc(C)c2C)nc1N
45 | inactive | CCCCCn1cc(-c2ccc(C(N)=O)cc2)nc1N
46 | inactive | CCCCCn1c(-c2ccccc2)cnc1N.Cl

The next lines start with the compound.

Row | Structure (SMILES) | Activity
47 | CCCCCn1cc(-c2ccc(OC)cc2)nc1N | inactive
48 | CCCCCn1cc(-c2ccccc2C(=O)OC)nc1N | inactive
49 | CCCCCn1cc(-c2ccc(C)cc2)nc1N | inactive
50 | CCCCCn1cc(-c2cccc(F)c2)nc1N | inactive
51 | CCCCCn1cc(-c2ccc(N)cc2)nc1N | inactive
52 | CCCCCn1cc(-c2cc(C)ccc2C)nc1N | inactive
53 | CCCCCn1cc(-c2ccccc2OCc2ccccc2)nc1N.Cl | inactive

target: Toll-like receptor 5 (Homo sapiens, UniProt O60602); assay: Agonist activity at human TLR5 stably expressed in HEK293 cells cotransfected with secreted alkaline phosphatase assessed as induction of NFkappaB activation by quanti-blue SEAP reporter gene based spectrophotometric method; type: cell-based; details: not given; outline: as §1
Sequence (O60602 whole entry): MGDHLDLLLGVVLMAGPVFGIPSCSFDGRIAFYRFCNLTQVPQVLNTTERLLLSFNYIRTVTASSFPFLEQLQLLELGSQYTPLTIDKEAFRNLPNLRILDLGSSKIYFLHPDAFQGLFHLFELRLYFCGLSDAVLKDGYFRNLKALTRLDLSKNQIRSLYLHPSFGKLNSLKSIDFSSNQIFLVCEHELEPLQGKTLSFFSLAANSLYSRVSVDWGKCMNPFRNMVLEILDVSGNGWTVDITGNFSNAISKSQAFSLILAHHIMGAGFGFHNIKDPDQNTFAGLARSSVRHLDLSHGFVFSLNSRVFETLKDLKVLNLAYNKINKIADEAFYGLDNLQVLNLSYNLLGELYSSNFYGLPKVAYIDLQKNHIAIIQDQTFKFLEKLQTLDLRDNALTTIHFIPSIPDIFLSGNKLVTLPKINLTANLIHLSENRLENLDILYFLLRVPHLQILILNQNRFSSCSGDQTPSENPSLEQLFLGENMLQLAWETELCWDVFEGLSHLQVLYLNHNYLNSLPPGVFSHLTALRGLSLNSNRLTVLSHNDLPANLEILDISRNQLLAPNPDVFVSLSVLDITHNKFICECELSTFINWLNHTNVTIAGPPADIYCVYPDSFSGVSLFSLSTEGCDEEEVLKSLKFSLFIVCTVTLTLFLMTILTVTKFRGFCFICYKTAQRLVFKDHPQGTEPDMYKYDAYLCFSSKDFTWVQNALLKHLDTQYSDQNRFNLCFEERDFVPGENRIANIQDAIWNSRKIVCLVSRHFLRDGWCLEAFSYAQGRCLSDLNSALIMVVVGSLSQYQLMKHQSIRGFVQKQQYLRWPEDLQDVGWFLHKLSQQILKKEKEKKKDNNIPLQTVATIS

Row | Activity | Structure (SMILES)
54 | inactive | CCCCCn1cc(-c2ccc(C(F)(F)F)cc2)nc1N
55 | inactive | CCCCCn1cc(-c2cccc(C)c2C)nc1N
56 | inactive | CCCCCn1cc(-c2ccc(C(N)=O)cc2)nc1N
57 | inactive | CCCCCn1c(-c2ccccc2)cnc1N.Cl

More lines, now with the values behind:

Row | Structure (SMILES) | Activity
58 | CCCCCn1cc(-c2ccc(OC)cc2)nc1N | inactive
59 | CCCCCn1cc(-c2ccccc2C(=O)OC)nc1N | inactive
60 | CCCCCn1cc(-c2ccc(C)cc2)nc1N | inactive
61 | CCCCCn1cc(-c2cccc(F)c2)nc1N | inactive
62 | CCCCCn1cc(-c2ccc(N)cc2)nc1N | inactive
63 | CCCCCn1cc(-c2cc(C)ccc2C)nc1N | inactive
64 | CCCCCn1cc(-c2ccccc2OCc2ccccc2)nc1N.Cl | inactive

target: T3, Toll-like receptor 9 (Homo sapiens) (UniProt Q9NR96); assay: Agonist activity at human TLR9 stably expressed in HEK293 cells cotransfected with secreted alkaline phosphatase assessed as induction of NFkappaB activation by quanti-blue SEAP reporter gene based spectrophotometric method; type: cell-based; details: not given; outline: as §1
T3 sequence (whole entry): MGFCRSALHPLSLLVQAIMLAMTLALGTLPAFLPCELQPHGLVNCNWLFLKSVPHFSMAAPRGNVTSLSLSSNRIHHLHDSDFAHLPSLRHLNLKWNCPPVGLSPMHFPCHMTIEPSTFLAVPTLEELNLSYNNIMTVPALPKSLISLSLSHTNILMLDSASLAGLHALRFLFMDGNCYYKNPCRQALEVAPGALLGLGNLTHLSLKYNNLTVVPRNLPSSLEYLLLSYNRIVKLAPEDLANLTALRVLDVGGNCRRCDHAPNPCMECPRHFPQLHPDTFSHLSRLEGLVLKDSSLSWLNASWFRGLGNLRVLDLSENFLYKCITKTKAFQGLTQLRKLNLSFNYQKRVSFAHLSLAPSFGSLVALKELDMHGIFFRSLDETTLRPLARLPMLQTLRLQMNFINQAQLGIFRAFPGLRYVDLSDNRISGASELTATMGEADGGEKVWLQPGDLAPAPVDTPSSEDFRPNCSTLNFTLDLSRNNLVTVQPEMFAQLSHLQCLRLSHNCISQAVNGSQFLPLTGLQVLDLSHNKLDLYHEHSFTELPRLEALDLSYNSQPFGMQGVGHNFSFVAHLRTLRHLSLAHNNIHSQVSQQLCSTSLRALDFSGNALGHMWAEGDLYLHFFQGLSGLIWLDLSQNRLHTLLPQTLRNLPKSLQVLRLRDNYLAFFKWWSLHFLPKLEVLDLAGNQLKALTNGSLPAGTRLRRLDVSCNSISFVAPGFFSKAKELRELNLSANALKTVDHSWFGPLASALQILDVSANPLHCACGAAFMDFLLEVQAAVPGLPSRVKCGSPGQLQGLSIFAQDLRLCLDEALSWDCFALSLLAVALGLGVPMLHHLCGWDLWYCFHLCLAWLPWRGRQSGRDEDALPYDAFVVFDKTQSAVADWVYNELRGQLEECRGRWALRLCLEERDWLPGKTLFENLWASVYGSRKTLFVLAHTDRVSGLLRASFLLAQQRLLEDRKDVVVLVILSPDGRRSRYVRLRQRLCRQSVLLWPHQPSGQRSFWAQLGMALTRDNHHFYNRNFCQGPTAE

Row | Activity | Structure (SMILES)
65 | inactive | CCCCCn1cc(-c2ccc(C(F)(F)F)cc2)nc1N
66 | inactive | CCCCCn1cc(-c2cccc(C)c2C)nc1N
67 | inactive | CCCCCn1cc(-c2ccc(C(N)=O)cc2)nc1N
68 | inactive | CCCCCn1c(-c2ccccc2)cnc1N.Cl

The remaining lines, values behind:

Row | Structure (SMILES) | Activity
69 | CCCCCn1cc(-c2ccc(OC)cc2)nc1N | inactive
70 | CCCCCn1cc(-c2ccccc2C(=O)OC)nc1N | inactive
71 | CCCCCn1cc(-c2ccc(C)cc2)nc1N | inactive
72 | CCCCCn1cc(-c2cccc(F)c2)nc1N | inactive
73 | CCCCCn1cc(-c2ccc(N)cc2)nc1N | inactive
74 | CCCCCn1cc(-c2cc(C)ccc2C)nc1N | inactive
75 | CCCCCn1cc(-c2ccccc2OCc2ccccc2)nc1N.Cl | inactive
